From BindingDB's records for doi:10.1016/j.bmc.2012.11.002 (China Pharmaceutical University, 2012)

target: Tissue factor (Homo sapiens, UniProt P13726); assay: Inhibition of tissue factor procoagulant activity in LPS-stimulated human THP1 cells preincubated for 1 hr before LPS addition measured after 5 hrs
Procedure, shortened: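 THP-1 cells grown in RPMI-1640 with 10% heat-inactivated FCS, 37 °C, 5% CO2. Cells at 1 × 10⁶/mL pretreated 1 h with compound or 0.1% DMSO vehicle, then given 500 ng/mL LPS for 5 h. Cells were pelleted, resuspended, frozen/thawed three times, and the lysate incubated with prothrombin complex plus CaCl₂ (pH 7.3) 15 min at 37 °C. Factor Xa chromogenic substrate (0.5 mM) with EDTA was added and A405 read.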

Tissue factor, sequence (P13726 whole entry): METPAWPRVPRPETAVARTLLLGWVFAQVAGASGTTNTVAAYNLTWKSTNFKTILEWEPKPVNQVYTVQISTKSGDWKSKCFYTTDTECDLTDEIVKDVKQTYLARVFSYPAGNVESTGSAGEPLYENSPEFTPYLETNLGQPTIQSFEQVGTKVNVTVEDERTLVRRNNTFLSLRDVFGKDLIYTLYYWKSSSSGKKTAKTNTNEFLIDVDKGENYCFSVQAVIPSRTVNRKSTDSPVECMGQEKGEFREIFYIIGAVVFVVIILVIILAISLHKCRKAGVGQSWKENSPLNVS

Row | SMILES | IC50 [nM]
1 | COc1cc2c(cc1OC)C1Cc3ccc(OC)c(OC)c3CN1CC2 (centres undefined) [2,3,9,10-Tetramethoxy-5,8,13,13a-tetrahydro-6H-isoquino[3,2-a]isoquinoline] | 15
2 | COc1cc2c(cc1OC)C1Cc3ccc(OC)c(O)c3CN1CC2 (centres undefined) | 187
3 | CCC(=O)Oc1c(OC)ccc2c1CN1CCc3cc4c(cc3C1C2)OCO4 (centres undefined) | 119
4 | COc1cc2c(cc1OC)[C@H]1Cc3ccc(OC)c(O[C@@H]4O[C@H](CO)[C@@H](O)[C@H](O)[C@H]4O)c3CN1CC2 | 13
5 | COc1ccc2c(c1O[C@@H]1O[C@H](CO)[C@@H](O)[C@H](O)[C@H]1O)CN1CCc3cc4c(cc3[C@@H]1C2)OCO4 | 39
6 | COc1cc2c(cc1OC)[C@@H]1Cc3ccc(O)c(OC)c3CN1CC2 [(-)-Corydalmine] | 152
7 | CCCCCC(=O)Oc1c(OC)ccc2c1CN1CCc3cc4c(cc3C1C2)OCO4 (centres undefined) | 1500
8 | COc1ccc2c(c1OC)CN1CCc3cc4c(cc3C1C2)OCO4 (centres undefined) [9,10-dimethoxy-5,8,13,13a-tetrahydro-6H-[1,3]dioxolo[4,5-g]isoquino[3,2-a]isoquinoline] | 8.4
9 | COc1ccc2c(c1O[C@@H]1O[C@H](CO)[C@@H](O)[C@H](O)[C@H]1O)CN1CCc3cc4c(cc3[C@H]1C2)OCO4 | 8.8
10 | COc1ccc2c(c1OC(=O)c1ccccc1)CN1CCc3cc4c(cc3C1C2)OCO4 (centres undefined) | 377
11 | COc1ccc2c(c1O)CN1CCc3cc4c(cc3[C@@H]1C2)OCO4 | 36
12 | COc1ccc2c(c1O)CN1CCc3cc4c(cc3[C@H]1C2)OCO4 [R-(+)-Tetrahydroberberrubine] | 6.8
13 | COc1cc(/C=C/C(=O)Oc2c(OC)ccc3c2CN2CCc4cc5c(cc4C2C3)OCO5)ccc1OC(C)=O (centres undefined) | 202
14 | COc1ccc2c(c1OC(C)=O)CN1CCc3cc4c(cc3C1C2)OCO4 (centres undefined) | 63
15 | COc1ccc2c(c1OC)CN1CCc3cc(O)c(O)cc3C1C2 (centres undefined) | 969
16 | COc1cc2c(cc1OC)[C@@H]1Cc3ccc(OC)c(OC)c3CN1CC2 [(-)-Tetrahydropalmatine] | 23
17 | COc1ccc2c(c1OC(=O)/C=C/c1ccccc1)CN1CCc3cc4c(cc3C1C2)OCO4 (centres undefined) | 3.8
18 | COc1ccc2c(c1OC(=O)c1ccccc1OC(C)=O)CN1CCc3cc4c(cc3C1C2)OCO4 (centres undefined) | 555
19 | COc1cc2c(cc1OC)[C@@H]1Cc3ccc(OC)c(O[C@@H]4O[C@H](CO)[C@@H](O)[C@H](O)[C@H]4O)c3CN1CC2 | 17
